Screening results from PubChem.
CCR6 antag: CCR6 receptor antagonists, primary screen, cell-based, CHO-K1, luminescence, beta-arrestin, uHTS | C-C chemokine receptor type 6 (Homo sapiens), P51684 | CHO-K1 CCR6 PathHunter beta-arrestin, CCL20-stimulated | inhibition, % at 20 µM | hit rate 0.49% among 340,000 | AID 493098, 2011;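 active = compounds whose inhibition of the agonist-driven luminescence signal at 20 µM reaches about 50%, limit read from the data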;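 also: cells stimulated with CCL20 at 14 nM final; plate controls were DMSO with CCL20 for no effect and DMSO without agonist for full effect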
APJ agonist: agonists of human apelin receptor APJ, primary screen, CHO-K1 cells, PathHunter beta-arrestin, luminescence. P35414. 0% DMSO wells, 100% apelin. activation, % at 20 µM. hit rate 0.11% among 330,000;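 active = activation more than six SD over the plate average, tested at 20 µM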;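 also: 0% = DMSO alone and 100% = apelin-13 at 10 nM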
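assay system = CHO-K1 APJ beta-arrestin complementation cell line | input = cell density 1000 per well | dosing = compound 20 µM once, DMSO 1% | timing = compound 90 min 25 °C, reagent 1 h | measured by = luminescence from split beta-galactosidase complementation, Galacton Star/Emerald II substrate | read-out basis = APJ agonist activity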
APOBEC3G inh: APOBEC3G DNA deaminase inhibitors, primary screen, biochemical, fluorescence, single-stranded DNA substrate, uHTS; DNA dC->dU-editing enzyme APOBEC-3G (Homo sapiens), Q9HC16; recombinant A3G, ssDNA deamination FAM/TAMRA fluorescence; inhibition, % at 20 µM; hit rate 0.28% among 330,000; AID 493012, 2011;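 active = inhibition of at least 40% at 20 µM, with no more than 30% in the related APOBEC3A deaminase screen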;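 also: plate controls were DMSO wells with A3G for no effect and wells lacking A3G enzyme for full effect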
CXCR6 block: CXCR6 receptor inhibitors, primary screen, cell-based, beta-arrestin, luminescence, CHO-K1 PathHunter, 1536-well; C-X-C chemokine receptor type 6 (Homo sapiens), O00574; inhibition, % at 20 µM; hit rate 0.36% among 360,000; AID 602244, 2012; in the data active = inhibition above about 34%, passing the limit was not always enough;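 also: antagonist mode with CXCL16 agonist at 10 nM final; 0% = 10 nM CXCL16 with DMSO and 100% = unstimulated wells without agonist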
A3A deaminase: APOBEC3A ssDNA deaminase inhibitors, primary screen, selectivity assay for APOBEC3G inhibitor project, biochemical, FAM/TAMRA oligo cleavage fluorescence. recombinant A3A, FAM/TAMRA ssDNA deamination fluorescence. inhibition, % at 20 µM. hit rate 0.41% among 330,000. AID 493011, 2011;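 active = at least 40% inhibition at 20 µM here, with at most 30% in a related deaminase screen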;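 also: plate controls were A3A with DMSO for no effect and wells lacking A3A enzyme for full effect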
Target sequence (P31941 whole entry, looked up): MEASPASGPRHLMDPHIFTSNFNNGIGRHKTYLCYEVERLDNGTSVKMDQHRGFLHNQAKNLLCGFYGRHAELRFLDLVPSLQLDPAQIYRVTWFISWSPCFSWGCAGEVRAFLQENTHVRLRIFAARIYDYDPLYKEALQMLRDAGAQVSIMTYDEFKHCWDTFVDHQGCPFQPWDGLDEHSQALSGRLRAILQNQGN
APJ antag: antagonists of human apelin receptor APJ, primary screen, CHO-K1 cells, beta-arrestin complementation, luminescence. inhibition, % at 20 µM. hit rate 0.32% among 330,000;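 active = inhibition above about 40% at 20 µM, limit read from the data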;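 also: cells challenged with 10 nM apelin-13 agonist together with compound; plate controls were apelin-13 plus DMSO wells for no effect and DMSO wells lacking apelin-13 for full effect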
APOBEC3G confirm: APOBEC3G deaminase inhibitor retest, confirmation, biochemical, fluorescence, single-stranded DNA substrate, single concentration; shares compounds with APOBEC3G inh; recombinant A3G ssDNA deaminase, UDG/FAM-TAMRA fluorescence; inhibition, % at 20 µM; hit rate 72% among 890;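 active = inhibition reaching a set limit in any replicate at 20 µM, the limit being 80% of the first screen's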
CXCR6 antag conf: CXCR6 receptor antagonists, confirmation, cell-based, single concentration, beta-arrestin, luminescence. inhibition, % at 20 µM. shares compounds with CXCR6 block. hit rate 65% among 700. CHO-K1 CXCR6 PathHunter beta-arrestin;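 active = mean inhibition over four retests above 40%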;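 also: receptor stimulated with 10 nM CXCL16 agonist; beta-galactosidase fragment complementation upon beta-arrestin recruitment to receptor; plate controls were CXCL16 plus DMSO for no effect and DMSO without CXCL16 for full effect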
The depositor's hits bear a star; x = no result shown. Shown are actives, neighbours in structure and some others; about 1.4% of the full set was active somewhere.

SMILES | CCR6 antag | APJ agonist | APOBEC3G inh | CXCR6 block | A3A deaminase | APJ antag | APOBEC3G confirm | others
COC(=O)C1=C(C(=O)OC)C2OC1c1cc3ccccc3cc12 | 109* | x | x | 85* | x | x | x | CXCR6 antag conf=91*
C=CCOC(=O)N1Cc2ccccc2-n2nncc2C1 | x | x | x | 4 | x | x | x
C[N+]1(C)[C@@H]2CC[C@H]1CC(OC(=O)C(CO)c1ccccc1)C2 (stereo partly drawn) | 5 | 9 | -2 | 6 | 0 | 7 | x
CCC12CN3CC(CC)(CN(C1)C3c1cccnc1)C2=O (stereo not drawn) | 4 | -4 | 0 | 6 | 2 | 9 | x
O=c1[nH]c(=O)n(CCC2=CCCCC2)c(O)c1/C=N/Nc1cccc2ccccc12 | 7 | -1 | 42* | 5 | 2 | -53 | 27
CC(=O)NN1C(=O)c2ccccc2NC1c1cccnc1 (stereo not drawn) | -11 | 1 | 54* | -2 | 5 | 7 | -1
Cc1ccc(C(O)(c2ccc(C)c(C)c2)C2CN3CCC2CC3)cc1C (stereo not drawn) | -2 | -5 | -5 | -2 | -1 | 21 | x
c1cc(OCCN2CC2)ccn1 | -7 | x | x | -1 | x | x | x
CC(C)=CCOc1c2occc2cc2ccc(=O)oc12 | 11 | 0 | -12 | -2 | -6 | 8 | x
CC1=C(O)C(=O)C=C2C1=CC=C1C2(C)CCC2(C)C3CC(C)(C(=O)O)CCC3(C)CCC12C (stereo not drawn) | x | x | x | 64* | x | x | x | CXCR6 antag conf=53*
CCC(C)n1c(O)c(/C=N/Nc2ccccc2)c(=O)[nH]c1=S (stereo not drawn) | 10 | 1 | 49* | 4 | 1 | 8 | 9
O=C(NCCCn1ccnc1)C(Cl)(Cl)Cl | 1 | -1 | 44* | -6 | 4 | 3 | -1
